Our source for the yeast fitness values is the RNAGym collection of RNA variant scans (doi:10.1126/science.aae0568).

Sequences and labels used below:
B1: tRNA (parent)
chain: GUUCCGUUGGCGUAAUGGUAACGCGUCUCCCUCCUAAGGAGAAGACUGCGGGUUCGAGUCCCGUACGGAACG

Variants at the floor of the assay were thinned out. Some results are limits rather than exact numbers.

The variants in this data set derive from B1. Briefly: yeast fitness relative to wild type (ratio to wild type); higher = fitter; tRNA-Arg(CCU), competitive growth, 37 C, YPD. In outline: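 For this measurement, the tRNA-Arg(CCU) gene was varied by chemical synthesis at a 3% per-site mutation rate across 69 sites, and each variant was placed at the native genomic locus in Saccharomyces cerevisiae. The pooled strains went through a 24-hour competition in YPD at 37°C in six parallel replicates, with amplicons from start and end populations read by 100-nucleotide paired-end sequencing. Darwinian fitness relative to wild type followed from the change in each genotype's frequency. Genotypes needed ≥ 100 starting reads, and estimates < 0.5 were set to 0.5.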
Take C5U G10A C27G U35G G44A: the yeast fitness was at most 0.5.
C5U G9A G67A: the yeast fitness is 1.05.
On to C5U C33U A37C A42U U47C G52A U54C G67A, for which the yeast fitness was at most 0.5.
With C5U C46U A57G A70C the figure was at most 0.5.
On to C5U C46G C62U, for which the yeast fitness was determined as 0.697.
With C5U G6A G44C G63A the figure was at most 0.5; with C5U C46G C62U C66G, 0.538.
For the variant C5U G6C A36C G48C C62U, the yeast fitness worked out at 0.546.
With C5U C46G G68U, the yeast fitness is at most 0.5.
With C5U C60A C62G the figure was at most 0.5; with C5U G17A A21G A37G G39C G44C C46A U54C A65C, at most 0.5; with C5U G12A C22U C33U, at most 0.5.
Turning to C5U G17C C46A, the yeast fitness is 0.556.
With C5U G12C A40C G56C the figure was at most 0.5; with C5U G10C C30U, at most 0.5.
With C5U C55G, the yeast fitness was 0.676.
Regarding C5U C34A U64G, the yeast fitness is at most 0.5.
With C5U C49U A65U, the yeast fitness was 0.644.
On to C5U C49U A65C, for which the yeast fitness was determined as 0.745.
For C5U G10A G68C, the yeast fitness was at most 0.5.
Next, C5U G9A C34A: 0.704; C5U C62A: 0.649.
As for C5U C62G, the yeast fitness came out at 0.702.
C5U C49U U64A: the yeast fitness was at most 0.5.
Regarding C5U G12A G52C A70U, the yeast fitness was at most 0.5.
In the case of C5U C33U C61U, the yeast fitness was 0.632.
For C5U C34A U53A A57U A65U, the yeast fitness is at most 0.5.
Next, C5U C55A C61G: at most 0.5; C5U C66G G68C: 0.541; C5U C55U G67C: at most 0.5.
Consider C5U G9C U64A, for which the yeast fitness stood at 0.577.
In the case of C5U C34A C55G, the yeast fitness is at most 0.5.
As to C5U C34G A45U U53G A57G, the yeast fitness turned out to be 0.672.
Next, C5U C33G G38A C60A: 0.542.
As for C5U C33U A69C, the yeast fitness came out at 0.556.
Consider C5U C61A C66A, for which the yeast fitness is at most 0.5.
On to C5U G12C A43G G56A, for which the yeast fitness was at most 0.5.
Turning to C5U G6A C31G G50C U54C, the yeast fitness was at most 0.5.
With C5U G17C G18C C60G C61G, the yeast fitness is at most 0.5.
Next, C5U G6C U19C G25C U28G C62A: 0.747.
As to C5U G18C A45U, the yeast fitness is at most 0.5.
Consider C5U G17A C29U G52C C55G, for which the yeast fitness was at most 0.5.
For the variant C5U G6C A21C A42U C46U C66U, the yeast fitness was at most 0.5.
C5U G10C A21U C22U C24U U32C C46U C61G: the yeast fitness is at most 0.5.
Regarding C5U C34A G50C, the yeast fitness was at most 0.5.
C5U C55A A57C: the yeast fitness was at most 0.5.
On to C5U G10C C30A A36U A42C U64A C66G A69U, for which the yeast fitness was at most 0.5.
Take C5U C33G C49A: the yeast fitness is at most 0.5.
With C5U G17U A70U the figure was at most 0.5; with C5U G12C A21C C24A G41C G50A U53A, at most 0.5; with C5U G17C G52A, 0.61.
Take C5U G10A A40C G50A: the yeast fitness is at most 0.5.
For the variant C5U C66U, the yeast fitness was 0.877.
With C5U C46G C49G, the yeast fitness stood at 0.527.
As to C5U G9C A15C G38C C49G G68C, the yeast fitness was at most 0.5.
Regarding C5U G17C C24G G38C U54C, the yeast fitness is at most 0.5.
In the case of C5U G9A U13A A36C G50C, the yeast fitness is at most 0.5.
For the variant C5U C34G C55A G63C, the yeast fitness is at most 0.5.
On to C5U G12C U28A, for which the yeast fitness was 0.545.
With C5U C34U A65U the figure was 0.565; with C5U G10A A21G A40U, at most 0.5.
Turning to C5U C46U C55G U64A, the yeast fitness was determined as 0.638.
On to C5U G17A C49G C60A, for which the yeast fitness is at most 0.5.
Next, C5U G6U C11U A15G G48C: at most 0.5; C5U G9A G51C G52C: at most 0.5; C5U G10A A36G G44C: at most 0.5.
For the variant C5U C34U A69U, the yeast fitness amounted to 0.59.
Take C5U C55U G56C C62U: the yeast fitness came to 0.932.
As for C5U G17A C55A G67A A70G, the yeast fitness is at most 0.5.
With C5U G9A A21G U53A the figure was at most 0.5; with C5U G9C A42G, 0.626.
For C5U G10C C33U C46G, the yeast fitness is at most 0.5.
With C5U G10A U54C A57G, the yeast fitness was at most 0.5.
As for C5U G12A U47G C49U G68C, the yeast fitness is at most 0.5.
Next, C5U G9A A43C: 0.653; C5U G9A A65G: 0.736; C5U G10C G39C G51A: at most 0.5.
Take C5U G6A C22U G25C: the yeast fitness is at most 0.5.
As to C5U C34A A36G, the yeast fitness was at most 0.5.
For C5U G10A C62G C66G, the yeast fitness was at most 0.5.
As for C5U C46G G52C C62G C66U, the yeast fitness is at most 0.5.
With C5U C49U G67C the figure was 0.608; with C5U C49U C61A, at most 0.5.
Consider C5U G17C C30G U59A, for which the yeast fitness is at most 0.5.
Regarding C5U G12C U19A, the yeast fitness was at most 0.5.
As to C5U G10A A21G, the yeast fitness amounted to 0.59.
Turning to C5U G17C C30G, the yeast fitness was at most 0.5.
Consider C5U G17C A43C C49G, for which the yeast fitness is at most 0.5.
As for C5U G9A A20G, the yeast fitness is 0.663.
C5U G10A A20G A36U A43C: the yeast fitness is at most 0.5.
C5U G10C A21U C22U C27U U32C C46U C61G: the yeast fitness was at most 0.5.
Consider C5U G6C G39A A45U C46G A57C, for which the yeast fitness is at most 0.5.
Turning to C5U G17C C30A A57C, the yeast fitness is at most 0.5.
On to C5U G10A A69G, for which the yeast fitness was at most 0.5.
As to C5U G17C C30G C55G, the yeast fitness was at most 0.5.
As to C5U G10C A14G C46G C62U, the yeast fitness stood at 0.593.
Consider C5U C34U C49U U53C G67U, for which the yeast fitness is at most 0.5.
As to C5U G9A C61U, the yeast fitness was found to be 0.732.
With C5U C60G the figure was 0.627.
With C5U C60A the figure was 0.585; with C5U G18C, 0.721.
Next, C5U C55U G56C: 0.746.
Regarding C5U G17C U26G, the yeast fitness was 0.511.
As to C5U G17A A20G C55A G67A A70G, the yeast fitness is at most 0.5.
With C5U G12A A15U G63A A70U the figure was at most 0.5; with C5U G9A A21G C55U, at most 0.5.
For the variant C5U G17C, the yeast fitness was 0.721.
Next, C5U C33U G39A: 0.649.
Consider C5U G12A A40U A45G C60A, for which the yeast fitness was at most 0.5.
Take C5U C46U: the yeast fitness is 1.07.
Take C5U C46A: the yeast fitness turned out to be 1.
On to C5U G9A U26C G67U, for which the yeast fitness is at most 0.5.
Next, C5U G12A C49U: 0.612; C5U C55A G68C: at most 0.5.
As to C5U C34A A36G G63A, the yeast fitness is at most 0.5.
On to C5U G10A C34U G68U A69U, for which the yeast fitness was 0.505.
For C5U C33U A65G C66A, the yeast fitness is at most 0.5.
For C5U G10C A21U C22U U32C C46U C61G, the yeast fitness is at most 0.5.
With C5U G9A U13A the figure was 0.882; with C5U G18C A65U, 0.601; with C5U C33G C55U, at most 0.5.
For C5U C34U A42U, the yeast fitness stood at 0.529.
Regarding C5U C34G A45U, the yeast fitness turned out to be 0.534.
On to C5U G6C A14G, for which the yeast fitness was at most 0.5.
With C5U G12A A14G A57U, the yeast fitness was at most 0.5.
Regarding C5U C62G G63C A65U, the yeast fitness was at most 0.5.
Next, C5U C61U: 0.971; C5U C61G: 0.771.
In the case of C5U G10A C27G A57G, the yeast fitness was 0.541.
Consider C5U C34A G63A, for which the yeast fitness is at most 0.5.
Consider C5U G10A C46A, for which the yeast fitness was at most 0.5.
Take C5U C33G C49A A70C: the yeast fitness was at most 0.5.
Regarding C5U G9A G10C G12A G25A C33G G39A, the yeast fitness is at most 0.5.
Consider C5U G17A C46U G58A G63A U64A, for which the yeast fitness was at most 0.5.
C5U G17A A36U U47A: the yeast fitness was at most 0.5.
For the variant C5U G9C A36U C60G, the yeast fitness is at most 0.5.
With C5U C33U A45C C46G A69U, the yeast fitness is at most 0.5.
Take C5U G17A C33A C49U C66U: the yeast fitness is at most 0.5.
For the variant C5U G10A A20C G41A C46G G48A U54C C55U A70C, the yeast fitness amounted to 0.647.
On to C5U C34U C49G G52C C55U C62G, for which the yeast fitness is at most 0.5.
As for C5U G17C U26G G67A, the yeast fitness is 0.565.
With C5U G9A C34U C46G C49U the figure was 0.513; with C5U G6A U35C A36U G38A C46A U54C, at most 0.5.
Next, C5U C34G A45C C66G: at most 0.5; C5U G12C A21C C24A G41C U53A: at most 0.5; C5U C55A C62A: at most 0.5.
Consider C5U C34G A65C, for which the yeast fitness was found to be 0.525.
As to C5U G10A C22U A40G G56C C66A, the yeast fitness is at most 0.5.
With C5U G10C C27G U28C G39C C46G the figure was 0.606; with C5U G10C A21U C22U U32C C46U, at most 0.5.
With C5U C33U C49G A65C, the yeast fitness is at most 0.5.
On to C5U C46A C66U, for which the yeast fitness was 0.663.
Take C5U C49U C66U: the yeast fitness stood at 0.887.
Take C5U G17A C29U G52C C55G A69U: the yeast fitness is at most 0.5.
C5U G10C A15G C29G A40C A43U U47A C60A: the yeast fitness was at most 0.5.
As for C5U G6A A15U C31U U32C G67C, the yeast fitness is at most 0.5.
With C5U G6C A20U A45U, the yeast fitness was at most 0.5.
With C5U G18C C22A U54A A65G the figure was at most 0.5; with C5U C34A C49A U59G, at most 0.5; with C5U G9C C11G C24A U26G G68A A69C, at most 0.5.
With C5U G10C C34A A57U G67C the figure was at most 0.5; with C5U C34A G44C C62U, 0.723; with C5U G9A C31A A57C C66A A69U, at most 0.5.
In the case of C5U G10A G38C, the yeast fitness is at most 0.5.
With C5U G10A C27G the figure was at most 0.5; with C5U G9A C62U, 0.995.
Regarding C5U C34A G39C G52A G58A, the yeast fitness is at most 0.5.
